Laboratory results published in ChEMBL document CHEMBL4808210, “Mapping Chromone-3-Phenylcarboxamide Pharmacophore: Quid Est Veritas?” (J Med Chem, 2021).

How the values were obtained:
[1] = Solubility of the compound in phosphate buffer at > 10 uM; format: physicochemical
SH-SY5Y [2] = experiment: Cytotoxicity against human SH-SY5Y cells assessed as reduction in cell viability at 10 uM measured after 24 hrs by MTT assay relative to control; format: cell-based
Outline: (§1)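 Caco-2 cells, and SH-SY5Y cells first differentiated toward a dopaminergic-like phenotype, were treated for 24 h with compounds at 1 and 10 μM. Metabolic activity was read as MTT reduction to formazan, relative to untreated cells. Mean ± SEM of at least three independent experiments, each in triplicate.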

MAO-A = biological target: T1, MAO-A (Homo sapiens, UniProt P21397); experiment: (§2) Inhibition of recombinant human MAO-A expressed in baculovirus infected BTI-TN- 5B1-4 insect cells at 10 uM using kynuramine as substrate preincubated for 10 mins in presence of substrate followed by enzyme addition and measured every minute for 30 mins by spectrophotometry analysis relative to control; details: probe kynuramine, time 40 min
T1 sequence (P21397 whole entry): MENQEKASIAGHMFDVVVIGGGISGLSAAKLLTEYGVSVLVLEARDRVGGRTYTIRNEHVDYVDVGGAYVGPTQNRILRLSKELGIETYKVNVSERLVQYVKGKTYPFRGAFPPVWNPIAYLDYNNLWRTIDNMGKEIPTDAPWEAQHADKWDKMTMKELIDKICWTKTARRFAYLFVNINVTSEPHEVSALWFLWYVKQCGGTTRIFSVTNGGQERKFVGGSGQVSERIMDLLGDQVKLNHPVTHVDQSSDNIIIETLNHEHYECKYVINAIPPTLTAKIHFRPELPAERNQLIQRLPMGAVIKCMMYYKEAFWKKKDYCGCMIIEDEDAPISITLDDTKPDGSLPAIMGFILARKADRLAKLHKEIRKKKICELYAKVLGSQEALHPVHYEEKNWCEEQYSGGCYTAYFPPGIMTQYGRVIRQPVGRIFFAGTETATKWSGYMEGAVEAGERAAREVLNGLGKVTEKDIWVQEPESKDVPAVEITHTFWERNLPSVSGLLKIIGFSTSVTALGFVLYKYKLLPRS
Outline: (§3)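 Recombinant hMAO-A and hMAO-B were assayed with kynuramine as substrate. Percent inhibition was taken at 10 μM, the highest concentration tested. Where the hMAO-A IC₅₀ was not reached, it was taken as 10 μM.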

Caco-2 = experiment: Cytotoxicity against human Caco-2 cells assessed as effect on cell viability at 1 to 10 uM measured after 24 hrs by MTT assay; format: cell-based; details: caco-2, 24 h, dose 1-10 µM; outline: as §1
SH-SY5Y [3] = experiment: Cytotoxicity against human SH-SY5Y cells assessed as effect on NR uptake at 1 to 10 uM measured after 24 hrs by neutral red uptake assay; format: cell-based; details: dose 1-10 µM
Outline: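 Differentiated SH-SY5Y cells were exposed to compounds at 1 and 10 μM for 24 h. Lysosomal activity was read as neutral red dye uptake and compared with untreated cells. Mean ± SEM of at least three independent experiments run in triplicate.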

Homo sapiens = organism: Homo sapiens; experiment: Selectivity index, ratio of IC50 for recombinant human MAO-A expressed in baculovirus infected BTI-TN- 5B1-4 insect cells to IC50 for recombinant human MAO-B expressed in baculovirus infected BTI-TN- 5B1-4 insect cells using kynuramine as substrate preincubated for 10 mins in presence of substrate followed by enzyme addition and measured every minute for 30 mins by spectrophotometry analysis; outline: as §3
[4] = biological target: T2, Amine oxidase [flavin-containing] B (Homo sapiens, UniProt P27338); experiment: Inhibition of recombinant human MAO-B expressed in baculovirus infected BTI-TN- 5B1-4 insect cells using kynuramine as substrate preincubated for 10 mins in presence of substrate followed by enzyme addition and measured every minute for 30 mins by spectrophotometry analysis; format: cell-based
T2 sequence (P27338 whole entry): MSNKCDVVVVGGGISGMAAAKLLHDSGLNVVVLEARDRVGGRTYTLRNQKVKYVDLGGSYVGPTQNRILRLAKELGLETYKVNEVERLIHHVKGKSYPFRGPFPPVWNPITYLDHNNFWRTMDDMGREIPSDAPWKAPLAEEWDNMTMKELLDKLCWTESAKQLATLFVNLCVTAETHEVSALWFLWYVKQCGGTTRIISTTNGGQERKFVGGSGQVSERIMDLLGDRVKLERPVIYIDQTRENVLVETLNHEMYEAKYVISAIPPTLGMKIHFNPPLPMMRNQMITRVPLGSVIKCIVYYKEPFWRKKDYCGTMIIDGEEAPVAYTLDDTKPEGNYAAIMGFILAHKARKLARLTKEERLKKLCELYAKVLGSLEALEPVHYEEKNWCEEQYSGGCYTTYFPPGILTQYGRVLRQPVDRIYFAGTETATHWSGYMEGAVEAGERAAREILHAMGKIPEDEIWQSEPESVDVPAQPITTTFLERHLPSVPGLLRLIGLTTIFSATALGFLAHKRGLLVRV

[5] = biological target: T2, Amine oxidase [flavin-containing] B; experiment: as §2, with “MAO-B” for “MAO-A”; details: BTI-TN-5B1-4, human, 0.5 h, time 40 min; outline: as §3
[6] = biological target: T3, Amine oxidase [flavin-containing] A (Homo sapiens, UniProt P21397); experiment: Inhibition of recombinant human MAO-A expressed in baculovirus infected BTI-TN- 5B1-4 insect cells using kynuramine as substrate preincubated for 10 mins in presence of substrate followed by enzyme addition and measured every minute for 30 mins by spectrophotometry analysis; outline: as §3
T3 sequence (P21397 whole entry): T1 sequence (P21397 whole entry)

SMILES	inhibition at 0.5 h, 10 µM (MAO-A) [%]	IC50 [4] [µM]	Ratio IC50 (Homo sapiens)	also measured
Cn1c(=O)c(C(=O)Nc2cccc(Cl)c2)cc2ccccc21				solubility [1]: Insoluble
O=C(Nc1ccc(Cl)c(Cl)c1)c1cc2ccccc2[nH]c1=O				solubility [1]: Insoluble
Cc1ccc(NC(=O)C2COc3ccccc3C2)cc1C (centres undefined)	19.6	1.78	> 5.62	
COc1ccc(NC(=O)C2COc3ccccc3C2)cc1OC (centres undefined)	11.8			inhibition at 10 µM [5]: 14%
O=C(Nc1cccc(Cl)c1)c1cc2ccccc2[nH]c1=O	2.65			inhibition at 10 µM [5]: 8.9%
Cn1c(=O)c(C(=O)Nc2ccc(Cl)c(Cl)c2)cc2ccccc21				solubility [1]: Insoluble
COc1ccc(NC(=O)C2=Cc3ccccc3OC2)cc1OC	20.2	2.87	> 3.48	
Cc1ccc(NC(=O)C2=Cc3ccccc3OC2)cc1C		0.0457	300	Activity (Caco-2): Non-Toxic; Activity (SH-SY5Y [3]): Non-Toxic; IC50 [6]: 13.7 µM
Cc1ccc(NC(=O)c2csc3ccccc3c2=O)cc1C	0.2	0.00335	> 2990	Activity (Caco-2): Non-Toxic; Activity (SH-SY5Y [3]): Non-Toxic

The next lines start with results.

inhibition at 0.5 h, 10 µM (MAO-A) [%]	IC50 [4] [µM]	SMILES	Ratio IC50 (Homo sapiens)	also measured
26.8		Cc1ccc(NC(=O)c2cc3ccccc3oc2=O)cc1C		Activity (SH-SY5Y [2]): < 85%; Activity (Caco-2): Non-Toxic; Activity (SH-SY5Y [3]): Non-Toxic
1.32		Cc1ccc(NC(=O)c2cc3ccccc3[nH]c2=O)cc1C		inhibition at 10 µM [5]: 8.1%
